This note sets out measurements from ChEMBL document CHEMBL1255261, “Lethal mutagenesis of picornaviruses with N-6-modified purine nucleoside analogues” (Antimicrob Agents Chemother, 2008).

Series [1] deals with Coxsackievirus. As to the kind of experiment: Antiviral activity against Coxsackievirus infected in compound pre-treated HeLaS3 cells assessed as reduction in viral titer at 0.5 mM after 6 hrs relative to control. It counts as functional, HeLa S3. Further details: scale not given: the % may be the effect or the level left. The method, boiled down:
(§1)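 HeLa S3 cells pretreated with nucleoside (0.5 or 2 mM) for 1 h, then infected with CVB3 at MOI 5. Fresh medium containing the analogue was added and infection ran 6 h at 37°C. Cell-associated virus was collected by freeze-thaw and titrated on HeLa S3 monolayers. Result is percent reduction in titer versus untreated infection.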

The nature of series [2]: Cytotoxicity against human HeLaS3 cells assessed cell viability at 0.05 after 24 hrs by Alamar blue assay. The series is classed as cell-based, HeLa S3. Particulars: read-out: Activity. An outline of the steps: (§2)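 HeLa S3 cells were seeded at 2 × 10^3 per well in DMEM/F-12 with 2% FBS and allowed to adhere 1 h at 37°C. Nucleoside in medium (0.05–2 mM) was added with continuous exposure at 37°C. Resazurin (Alamar blue) was added 6 h before the 24 h read. Percent reduction was taken from A570 corrected by A590 and normalized to vehicle (DMSO) cells set at 100%. Triplicate wells, mean ± SD.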

The nature of series [3]: Metabolic stability in human HeLaS3 cells assessed as JA28-triphosphate at 0.5 mM after 2 hrs by reverse-phase HPLC. The series is classed as ADME, cell-based. Conditions: hela s3, 2 h, 500 µM. The method, boiled down: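 Suspension-adapted HeLa S3 cells at 5 × 10^6 cells/ml in S-MEM with 2% dialyzed FBS were pretreated with actinomycin D (2.5 μg/ml, 15 min, 37°C). Nucleoside was then added to 0.5 mM final with 1% DMSO, 2 h at 37°C. Cells were extracted with ice-cold 0.6 M TCA, then trioctylamine/trichlorotrifluoroethane. Aqueous layer was run on C18 reversed-phase HPLC (CH3CN gradient in KH2PO4, pH 6.0). Triphosphate was identified by retention time and UV spectrum against synthesized standard.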

Series [4] concerns Enterovirus C. As to the kind of experiment: Antiviral activity against Poliovirus infected in compound pre-treated HeLaS3 cells assessed as reduction in viral titer at 0.5 mM after 6 hrs relative to control. It counts as functional, HeLa S3. Also noted: scale not given: the % may be the effect or the level left. The method, boiled down:
(§3)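 HeLa S3 cells (DMEM/F-12, 2% dialyzed FBS, 37°C, 5% CO2) pretreated 1 h with nucleoside (0.5 or 2 mM), then infected with PV at MOI 5. Fresh medium with analogue added, infection run 6 h at 37°C. Cell-associated virus collected by freeze-thaw and titred on HeLa S3 monolayers. Result given as percent titer reduction versus untreated control.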

For series [5], the system named is Enterovirus C. As to the kind of experiment: Antiviral activity against Poliovirus infected in compound pre-treated HeLaS3 cells assessed as reduction in viral titer at 2 mM after 6 hrs relative to control. The series is classed as functional, HeLa S3. Further details: scale not given: the % may be the effect or the level left. An outline of the steps: as §3
In series [6] the test system is Coxsackievirus. As to the kind of experiment: Antiviral activity against Coxsackievirus infected in compound pre-treated HeLaS3 cells assessed as reduction in viral titer at 2 mM after 6 hrs relative to control. The series is classed as functional, HeLa S3. Further details: scale not given: the % may be the effect or the level left. The method, boiled down:
as §1

The nature of series [7]: Cytotoxicity against human HeLaS3 cells assessed cell viability at 2 mM after 24 hrs by Alamar blue assay. The series is classed as cell-based, HeLa S3. Conditions: read-out: Activity. An outline of the steps:
as §2

The structures appear in SMILES notation.

Turning to `OC[C@H]1O[C@@H](n2cnc3c(NO)ncnc32)[C@H](O)[C@@H]1O`, the values for the Activity in the series with Coxsackievirus [1] and in the series with Enterovirus C [4] were 97% and 98%, respectively. Besides, in series [2], the viability at 24 h is 61%. The Stability result in series [3] is on record as “Stable”.

Regarding `Nc1nc2c(ncn2[C@@H]2O[C@H](CO)[C@@H](O)[C@H]2O)/c(=N\O)[nH]1`, the results for the Activity in the series on Enterovirus C [5] and with Coxsackievirus [6] were 99.97% and 99.99%, respectively. For the same molecule, the viability at 24 h, 2000 µM in series [7] was found to be 37%.

Consider `NNc1ncnc2c1ncn2[C@@H]1O[C@H](CO)[C@@H](O)[C@H]1O`, for which the Activity in the series with Coxsackievirus [1] came out at 99.9%; in the series with Enterovirus C [4] it was 99.7%. Also, the viability at 24 h in series [2] amounted to 56%.

For the molecule `CO/N=c1/[nH]cnc2c1ncn2[C@@H]1O[C@H](CO)[C@@H](O)[C@H]1O`, the Activity worked out at 81% with Enterovirus C [5] and 22% in the series with Coxsackievirus [6].

As to `CO/N=c1/[nH]c(N)nc2c1ncn2[C@@H]1O[C@H](CO)[C@@H](O)[C@H]1O`, the Activity is recorded as 45% in the series with Enterovirus C [5] and 0% in the series with Coxsackievirus [6].

With `CN(N)c1ncnc2c1ncn2[C@@H]1O[C@H](CO)[C@@H](O)[C@H]1O`, the figures for the Activity in the series on Enterovirus C [5] and in the series on Coxsackievirus [6] were 35% and 0%, respectively.

Take `NNc1nc(N)nc2c1ncn2[C@@H]1O[C@H](CO)[C@@H](O)[C@H]1O`: the Activity is given as 97% with Enterovirus C [5] and 95% with Coxsackievirus [6]. Moreover, the viability at 24 h, 2000 µM in series [7] was found to be 57%.

As to `CN(N)c1nc(N)nc2c1ncn2[C@@H]1O[C@H](CO)[C@@H](O)[C@H]1O`, the values for the Activity in the series on Enterovirus C [5] and with Coxsackievirus [6] were 88% and 11%, respectively.
